Published values pooled from the literature.
Target: Tyrosine-protein kinase Lyn (LYN, Homo sapiens, UniProt P07948)

| SMILES | read-out | technique | concentration | remaining binding [%] |
| --- | --- | --- | --- | --- |
| Cc1cnn2ncc(-c3ccnc(N(C)C)n3)c2c1 | binding | – | 1 µM | 92 |
| CCS(=O)(=O)c1cc2cc(C[C@@](O)(CC(C)(C)c3ccc(F)cc3C(N)=O)C(F)(F)F)[nH]c2cn1 | cell-free assay | competition with immobilised ligand | 1 µM | 100 |
| c1cnn2ncc(-c3ccnc(N4CCC45COC5)n3)c2c1 | binding | – | 1 µM | 88 |
| O=C(NCCCN1CCOCC1)c1ccc(Nc2ncc(Cl)c(-c3ccc(Cl)s3)n2)cc1 | binding | competition with immobilised ligand | 1 µM | 87 |
| Cc1ccc(-n2nc(C(C)(C)C)cc2NC(=O)Nc2ccc(-n3c(N)c(C(N)=O)c4nc5ccc(NCCCN)cc5nc43)cc2)cc1 | cell-free assay | competition with immobilised ligand | 1 µM | 0.5 |
| O=c1nc(-c2ccccn2)sc2ccccc12 | cell-free assay | competition with immobilised ligand | 1 µM | 100 |
| N[C@@H]1CCN(c2nccc(-c3cnn4ncccc34)n2)C1 | binding | – | 1 µM | 100 |
| Nc1ncc2c(n1)-c1c([nH]c3ccc(C#CC4CC4)cc13)CCCC2 | binding | competition with immobilised ligand | 1 µM | 93 |
| CO[C@@H](C)c1c(Nc2ccc([C@@H](N(C)C(=O)C3CCS(=O)(=O)CC3)C(F)(F)F)cc2)cnc2cc(Cl)nn12 | cell-free assay | competition with immobilised ligand | 1 µM | 97 |
| C[C@@H](c1ccc(-n2cnc3c(N)ncnc32)cc1)N1CCc2nn(C)c(Cc3ccccc3)c2C1=O | binding | competition with immobilised ligand | 0.1 µM | 100 |
| CN(C)c1ncc(F)c(-c2cnn3ncccc23)n1 | binding | – | 1 µM | 100 |
| COc1cnc(Nc2cccc(S(N)(=O)=O)c2)nc1N1CCN(c2ccccc2)C(=O)C1 | binding | competition with immobilised ligand | 1 µM | 100 |
| COc1ccnn2ncc(-c3ccnc(N(C)C)n3)c12 | binding | – | 1 µM | 100 |
| O=C(c1ccc(Nc2nccc(-c3cc4ccccc4s3)n2)cc1)N1CCC(N2CCCC2)CC1 | binding | competition with immobilised ligand | 1 µM | 97 |
| CCN1CCN(Cc2ccc(C(=O)Nc3ccc(C)c(Oc4ccc5c(c4)CC(=O)N5)c3)cc2C(F)(F)F)CC1 | binding | competition with immobilised ligand | 1 µM | 52 |
| O=C(NCC1CCOCC1)c1n[nH]cc1NC(=O)c1c(F)cccc1F | binding | competition with immobilised ligand | 1 µM | 92 |
| CSc1cccnc1N1CCN(Cc2nc3ccccc3[nH]2)CC1 | cell-free assay | competition with immobilised ligand | 1 µM | 95 |
| C[C@H]1CCN(c2nccc(-c3cnn4ncccc34)n2)C1 | binding | – | 1 µM | 64 |
| CCCCN(CCCC)C(=O)CN1C[C@@H](c2cc(OC)c3c(c2)OCO3)[C@H](C(=O)O)[C@H]1CC(C)(C)CCC | cell-free assay | competition with immobilised ligand | 1 µM | 75.1 |
| CNC(=O)[C@@H]1CC[C@@H](n2c(-c3ccc4cnccc4c3)nc3ccc(C(=O)NCc4cccc(C(N)=O)c4)cc32)C1 | binding | competition with immobilised ligand | 1 µM | 95 |
| Nc1cnc(N2CCc3cc(S(=O)(=O)Nc4c(F)cc(Cl)cc4F)cc(N4CCCC4=O)c32)nc1 | cell-free assay | competition with immobilised ligand | 1 µM | 88 |
| O=C(NCCCN1CCOCC1)c1ccc(Nc2nccc(-c3cc4ccccc4s3)n2)cc1 | binding | competition with immobilised ligand | 1 µM | 94 |
| O=C(NCc1ncc(C(F)(F)F)cc1Cl)c1ccc2c(c1)C1(CCS(=O)(=O)CC1)[C@H](C1CC1)N2S(=O)(=O)c1ccc(F)cc1 | cell-free assay | competition with immobilised ligand | 1 µM | 100 |
| CN(c1nccc(-c2cnn3ncccc23)n1)C1CC1 | binding | – | 1 µM | 86 |
